Measured values published in ChEMBL document CHEMBL1821604, “Anticancer activity and cDNA microarray studies of a (RS)-1,2,3,5-tetrahydro-4,1-benzoxazepine-3-yl]-6-chloro-9H-purine, and an acyclic (RS)-O,N-acetalic 6-chloro-7H-purine” (Eur J Med Chem, 2011).

Assays:
Format in all cases: functional
HT-29 [1] = experiment: Down regulation of HAPLN3 gene expression in human HT-29 cells at IC50 after 48 hrs by cDNA microarray technique relative to control
How it was run: (§1)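 Cells (8 × 10⁶) were cultured in DMEM with 10% heat-inactivated FBS at 37 °C under 5% CO₂. They were exposed for 48 h to compound at its IC₅₀, with DMSO-treated parallel cultures as controls (final DMSO ≤0.1% v/v). Total RNA was isolated by trizol/chloroform phase separation, RNeasy column cleanup and on-column DNase, then quantified by OD260/OD280. Expression was profiled by cDNA microarray relative to control.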

HT-29 [2] = experiment: Down regulation of RAB3D gene expression in human HT-29 cells at IC50 after 48 hrs by cDNA microarray technique relative to control
MCF7 [3] = experiment: Upregulation of FGD3 gene expression in human MCF7 cells at IC50 after 48 hrs by cDNA microarray technique relative to control
HT-29 [4] = experiment: Down regulation of HTN1 gene expression in human HT-29 cells at IC50 after 48 hrs by cDNA microarray technique relative to control; how it was run: as §1
MCF7 [5] = experiment: Down regulation of AF086546 gene expression in human MCF7 cells at IC50 after 48 hrs by cDNA microarray technique relative to control
How it was run: (§2)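 8 × 10⁶ cells exposed 48 h to compound at its IC50 concentration; total RNA isolated with trizol/chloroform and RNeasy columns including on-column DNase step; RNA quantified by OD 260/280; DMSO-treated cultures as control.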

MCF7 [6] = experiment: Down regulation of FLJ12985 gene expression in human MCF7 cells at IC50 after 48 hrs by cDNA microarray technique relative to control; how it was run: as §1
MCF7 [7] = experiment: Down regulation of CD72 gene expression in human MCF7 cells at IC50 after 48 hrs by cDNA microarray technique relative to control; how it was run: as §2
HT-29 [8] = experiment: Down regulation of NFATC1 gene expression in human HT-29 cells at IC50 after 48 hrs by cDNA microarray technique relative to control
HT-29 [9] = experiment: Down regulation of TRPA1 gene expression in human HT-29 cells at IC50 after 48 hrs by cDNA microarray technique relative to control
MCF7 [10] = experiment: Upregulation of BTBD12 gene expression in human MCF7 cells at IC50 after 48 hrs by cDNA microarray technique relative to control
HT-29 [11] = experiment: Upregulation of TREM4 gene expression in human HT-29 cells at IC50 after 48 hrs by cDNA microarray technique relative to control
HT-29 [12] = experiment: Upregulation of Beta4GalNAc-T4 gene expression in human HT-29 cells at IC50 after 48 hrs by cDNA microarray technique relative to control
MCF7 [13] = experiment: Down regulation of FLJ37562 gene expression in human MCF7 cells at IC50 after 48 hrs by cDNA microarray technique relative to control; how it was run: as §1
HT-29 [14] = experiment: Down regulation of ALB gene expression in human HT-29 cells at IC50 after 48 hrs by cDNA microarray technique relative to control; how it was run: as §2
MCF7 [15] = experiment: Upregulation of CD84 gene expression in human MCF7 cells at IC50 after 48 hrs by cDNA microarray technique relative to control
HT-29 [16] = experiment: Upregulation of LOC283385 gene expression in human HT-29 cells at IC50 after 48 hrs by cDNA microarray technique relative to control
HT-29 [17] = experiment: Down regulation of GBP1 gene expression in human HT-29 cells at IC50 after 48 hrs by cDNA microarray technique relative to control; how it was run: as §1
MCF7 [18] = experiment: Down regulation of DKFZp727G131 gene expression in human MCF7 cells at IC50 after 48 hrs by cDNA microarray technique relative to control; how it was run: as §2
MCF7 [19] = experiment: Upregulation of ROS1 gene expression in human MCF7 cells at IC50 after 48 hrs by cDNA microarray technique relative to control
HT-29 [20] = experiment: Down regulation of CDH4 gene expression in human HT-29 cells at IC50 after 48 hrs by cDNA microarray technique relative to control; how it was run: as §2
HT-29 [21] = experiment: Upregulation of KIAA0553 gene expression in human HT-29 cells at IC50 after 48 hrs by cDNA microarray technique relative to control
HT-29 [22] = experiment: Down regulation of TNPO1 gene expression in human HT-29 cells at IC50 after 48 hrs by cDNA microarray technique relative to control
HT-29 [23] = experiment: Down regulation of STK19 gene expression in human HT-29 cells at IC50 after 48 hrs by cDNA microarray technique relative to control
HT-29 [24] = experiment: Down regulation of HKE2 gene expression in human HT-29 cells at IC50 after 48 hrs by cDNA microarray technique relative to control; how it was run: as §1
MCF7 [25] = experiment: Down regulation of THC2438856 gene expression in human MCF7 cells at IC50 after 48 hrs by cDNA microarray technique relative to control
HT-29 [26] = experiment: Down regulation of C20orf178 gene expression in human HT-29 cells at IC50 after 48 hrs by cDNA microarray technique relative to control; how it was run: as §2
HT-29 [27] = experiment: Down regulation of DKFZp451J0118 gene expression in human HT-29 cells at IC50 after 48 hrs by cDNA microarray technique relative to control; how it was run: as §2
HT-29 [28] = experiment: Down regulation of HSPA1A gene expression in human HT-29 cells at IC50 after 48 hrs by cDNA microarray technique relative to control; how it was run: as §1
MCF7 [29] = experiment: Upregulation of X77737 gene expression in human MCF7 cells at IC50 after 48 hrs by cDNA microarray technique relative to control
MCF7 [30] = experiment: Down regulation of CCT6B gene expression in human MCF7 cells at IC50 after 48 hrs by cDNA microarray technique relative to control; how it was run: as §2
HT-29 [31] = experiment: Down regulation of RALGDS gene expression in human HT-29 cells at IC50 after 48 hrs by cDNA microarray technique relative to control
HT-29 [32] = experiment: Upregulation of PLOD2 gene expression in human HT-29 cells at IC50 after 48 hrs by cDNA microarray technique relative to control
HT-29 [33] = experiment: Down regulation of ANXA6 gene expression in human HT-29 cells at IC50 after 48 hrs by cDNA microarray technique relative to control; how it was run: as §2
HT-29 [34] = experiment: Down regulation of D4S234E gene expression in human HT-29 cells at IC50 after 48 hrs by cDNA microarray technique relative to control; how it was run: as §2
HT-29 [35] = experiment: Down regulation of ARL10B gene expression in human HT-29 cells at IC50 after 48 hrs by cDNA microarray technique relative to control; how it was run: as §2
HT-29 [36] = experiment: Down regulation of IL26 gene expression in human HT-29 cells at IC50 after 48 hrs by cDNA microarray technique relative to control; how it was run: as §1
MCF7 [37] = experiment: Upregulation of MAGEA2B gene expression in human MCF7 cells at IC50 after 48 hrs by cDNA microarray technique relative to control
HT-29 [38] = experiment: Down regulation of DRD5 gene expression in human HT-29 cells at IC50 after 48 hrs by cDNA microarray technique relative to control; how it was run: as §1

## COC(CN(c1ccccc1CO)S(=O)(=O)c1ccccc1[N+](=O)[O-])n1cnc2ncnc(Cl)c21 (racemic)
HT-29 [1]
  fold change (FC): -2.64
HT-29 [2]
  fold change (FC): -2.24
MCF7 [3]
  fold change (FC): 2.16
HT-29 [4]
  fold change (FC): -2.1
MCF7 [5]
  fold change (FC): -2.14
MCF7 [6]
  fold change (FC): -2.11
MCF7 [7]
  fold change (FC): -2.17
HT-29 [8]
  fold change (FC): -2.78
HT-29 [9]
  fold change (FC): -3.22
MCF7 [10]
  fold change (FC): 3.24
HT-29 [11]
  fold change (FC): 2.27
HT-29 [12]
  fold change (FC): 3.08
MCF7 [13]
  fold change (FC): -2.08
HT-29 [14]
  fold change (FC): -2.32
MCF7 [15]
  fold change (FC): 3.37
HT-29 [16]
  fold change (FC): 4.37
HT-29 [17]
  fold change (FC): -2.47
MCF7 [18]
  fold change (FC): -2.03
MCF7 [19]
  fold change (FC): 2.59
HT-29 [20]
  fold change (FC): -2.22

## O=C(OCC1c2ccccc2-c2ccccc21)N1CC(n2cnc3c(Cl)ncnc32)OCc2ccccc21 (racemic)
HT-29 [21]
  fold change (FC): 2.07
HT-29 [22]
  fold change (FC): -2.5
HT-29 [23]
  fold change (FC): -2.34
HT-29 [24]
  fold change (FC): -2
MCF7 [25]
  fold change (FC): -3.05
HT-29 [26]
  fold change (FC): -2.21
HT-29 [27]
  fold change (FC): -2.03
HT-29 [28]
  fold change (FC): -2.2
MCF7 [29]
  fold change (FC): 3.11
MCF7 [30]
  fold change (FC): -3.22
HT-29 [31]
  fold change (FC): -2.01
HT-29 [32]
  fold change (FC): 2.76
HT-29 [33]
  fold change (FC): -2.27
HT-29 [34]
  fold change (FC): -2.91
HT-29 [35]
  fold change (FC): -2.27
HT-29 [36]
  fold change (FC): -2.22
MCF7 [37]
  fold change (FC): 2.53
HT-29 [38]
  fold change (FC): -2.3
